Assays:
[1] = Total clearance in morbidly obese human at 461 mg infused over 30 mins; type: ADME, organism-based; details: in vivo, iv
Summary of the method: (§1)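 Adult females received 4 mg/kg daptomycin by total body weight, IV over 30 min. Plasma sampled to 24 h and assayed by HPLC-UV at 214 nm. Total clearance = dose/AUC0-∞ (trapezoidal AUC0-24 plus C24/kel). Normalized to total body weight, ideal body weight (45.5 + 2.3 × inches over 5 ft) or fat-free weight from bioelectric impedance.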

[2] = Protein binding in morbidly obese human serum at 461 mg infused over 30 mins; type: ADME, cell-free; details: iv, read-out: PB (converted)
Summary of the method: (§2)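 Serum (separator tubes) was drawn at 0.5, 2 and 8 h after a single 30-min IV infusion of 4 mg/kg (total body weight) in adult females. Samples were spun at 1,500 × g for 10 min and stored at −80°C. Binding was measured by equilibrium dialysis, solid-phase extraction and LC-MS, linear over 1–250 μg/ml.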

Homo sapiens [3] = organism: Homo sapiens; assay: Total clearance per kg of total body weight in morbidly obese human at 461 mg infused over 30 mins; type: ADME, organism-based; details: in vivo, iv, 0.5 h; summary of the method: as §1
[4] = Protein binding in normal weight human serum at 236 mg infused over 30 mins; type: ADME, cell-free; details: iv, read-out: PB (converted); summary of the method: as §2
[5] = Volume of distribution in normal weight human at 236 mg infused over 30 mins; type: ADME, organism-based; details: in vivo, iv
[6] = Half life in normal weight human at 236 mg infused over 30 mins; type: ADME, organism-based; details: in vivo, iv
Summary of the method: (§3)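 Single 30-min IV infusion at 4 mg/kg total body weight in adult females. Plasma sampled at 0.5, 1, 1.5, 2, 4, 8, 12 and 24 h and assayed by HPLC-UV at 214 nm. kel came from log-linear regression, giving t1/2 = ln2/kel. AUC0-∞ is the linear-trapezoidal AUC0-24 plus C24/kel.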

Homo sapiens [7] = organism: Homo sapiens; assay: Total clearance per kg of ideal body weight in morbidly obese human at 461 mg infused over 30 mins; type: ADME, organism-based; details: in vivo, iv, 0.5 h; summary of the method: as §1
[8] = Renal clearance in morbidly obese human at 461 mg infused over 30 mins; type: ADME, organism-based, Kidney; details: in vivo, iv, read-out: CL_renal (converted)
Summary of the method: (§4)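 Adult females were given a single 30-min IV infusion (4 mg/kg total body weight). Bladder voided before dosing, then urine collected for 24 h. Urine and plasma assayed by HPLC-UV at 214 nm. Renal clearance = 24-h urinary amount / plasma AUC0-24. Normalized to total body weight, ideal body weight or bioimpedance fat-free weight.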

Homo sapiens [9] = organism: Homo sapiens; assay: Total clearance per kg of ideal body weight in normal weight human at 236 mg infused over 30 mins; type: ADME, organism-based; details: in vivo, iv, 0.5 h; summary of the method: as §1
Homo sapiens [10] = organism: Homo sapiens; assay: Volume of distribution per kg of ideal body weight in morbidly obese human at 461 mg infused over 30 mins; type: ADME, organism-based; details: in vivo, iv, 0.5 h
[11] = Cmax in morbidly obese human at 461 mg infused over 30 mins; type: ADME, organism-based; design: dose 461 mg; details: in vivo, iv
[12] = Cmin in normal weight human at 236 mg infused over 30 mins after 24 hrs; type: ADME, organism-based; details: in vivo, iv, read-out: Cmin
Homo sapiens [13] = organism: Homo sapiens; assay: Total clearance per kg of fat-free weight in morbidly obese human at 461 mg infused over 30 mins; type: ADME, organism-based; details: in vivo, iv, 0.5 h; summary of the method: as §1
Homo sapiens [14] = organism: Homo sapiens; assay: Total clearance per kg of total body weight in normal weight human at 236 mg infused over 30 mins; type: ADME, organism-based; details: in vivo, iv, 0.5 h; summary of the method: as §1
[15] = Cmax in human at 4 mg/kg of total body weight; type: ADME, organism-based; design: dose 4 mg/kg; details: in vivo
[16] = Half life in morbidly obese human at 461 mg infused over 30 mins; type: ADME, organism-based; details: in vivo, iv; summary of the method: as §3
Homo sapiens [17] = organism: Homo sapiens; assay: Volume of distribution per kg of fat-free weight in normal weight human at 236 mg infused over 30 mins; type: ADME, organism-based; details: in vivo, iv, 0.5 h
[18] = AUC (0 to infinity) in normal weight human at 236 mg infused over 30 mins; type: ADME, organism-based; design: dose 236 mg, time infinity; details: plasma, iv; summary of the method: as §3
Homo sapiens [19] = organism: Homo sapiens; assay: Volume of distribution per kg of total body weight in normal weight human at 236 mg infused over 30 mins; type: ADME, organism-based; details: in vivo, iv, 0.5 h
[20] = Volume of distribution in morbidly obese human at 461 mg infused over 30 mins; type: ADME, organism-based; details: in vivo, iv
[21] = Renal clearance per kg of fat-free weight in normal weight human at 236 mg infused over 30 mins; type: ADME, organism-based, Kidney; details: in vivo, iv, read-out: CL_renal (converted); summary of the method: as §4
[22] = Renal clearance per kg of total body weight in normal weight human at 236 mg infused over 30 mins; type: ADME, organism-based, Kidney; details: in vivo, iv, read-out: CL_renal (converted); summary of the method: as §4
[23] = Renal clearance per kg of ideal body weight in normal weight human at 236 mg infused over 30 mins; type: ADME, organism-based, Kidney; details: in vivo, iv, read-out: CL_renal (converted); summary of the method: as §4
Homo sapiens [24] = organism: Homo sapiens; assay: Volume of distribution per kg of ideal body weight in normal weight human at 236 mg infused over 30 mins; type: ADME, organism-based; details: in vivo, iv, 0.5 h
[25] = Cmin in morbidly obese human at 461 mg infused over 30 mins after 24 hrs; type: ADME, organism-based; details: in vivo, iv, read-out: Cmin
[26] = Renal clearance in normal weight human at 236 mg infused over 30 mins; type: ADME, organism-based, Kidney; details: in vivo, iv, read-out: CL_renal (converted); summary of the method: as §4
[27] = Renal clearance per kg of ideal body weight in morbidly obese human at 461 mg infused over 30 mins; type: ADME, organism-based, Kidney; details: in vivo, iv, read-out: CL_renal (converted); summary of the method: as §4
[28] = Cmax in normal weight human at 236 mg infused over 30 mins; type: ADME, organism-based; design: dose 236 mg; details: in vivo, iv
[29] = AUC (0 to infinity) in morbidly obese human at 461 mg infused over 30 mins; type: ADME, organism-based; design: dose 461 mg, time infinity; details: plasma, iv; summary of the method: as §3
Homo sapiens [30] = organism: Homo sapiens; assay: Volume of distribution per kg of total body weight in morbidly obese human at 461 mg infused over 30 mins; type: ADME, organism-based; details: in vivo, iv, 0.5 h
[31] = Total clearance in normal weight human at 236 mg infused over 30 mins; type: ADME, organism-based; details: in vivo, iv; summary of the method: as §1
Homo sapiens [32] = organism: Homo sapiens; assay: Total clearance per kg of fat-free weight in normal weight human at 236 mg infused over 30 mins; type: ADME, organism-based; details: in vivo, iv, 0.5 h; summary of the method: as §1
Homo sapiens [33] = organism: Homo sapiens; assay: Volume of distribution per kg of fat-free weight in morbidly obese human at 461 mg infused over 30 mins; type: ADME, organism-based; details: in vivo, iv, 0.5 h
[34] = Renal clearance per kg of fat-free weight in morbidly obese human at 461 mg infused over 30 mins; type: ADME, organism-based, Kidney; details: in vivo, iv, read-out: CL_renal (converted); summary of the method: as §4
[35] = Renal clearance per kg of total body weight in morbidly obese human at 461 mg infused over 30 mins; type: ADME, organism-based, Kidney; details: in vivo, iv, read-out: CL_renal (converted); summary of the method: as §4

CCCCCCCCCC(=O)N[C@@H](Cc1c[nH]c2ccccc12)C(=O)N[C@H](CC(N)=O)C(=O)N[C@@H](CC(=O)O)C(=O)N[C@@H]1C(=O)NCC(=O)N[C@@H](CCCN)C(=O)N[C@@H](CC(=O)O)C(=O)N[C@H](C)C(=O)N[C@@H](CC(=O)O)C(=O)NCC(=O)N[C@H](CO)C(=O)N[C@@H]([C@H](C)CC(=O)O)C(=O)N[C@@H](CC(=O)c2ccccc2N)C(=O)O[C@@H]1C
clearance [1]: 13.7 mL/min
fraction unbound at 0.5 h [2]: 0.112
CL (Homo sapiens [3]): 0.0071 L/h
fraction unbound at 0.5 h [4]: 0.1
Vd [5]: 7.69 L
half-life [6]: 7.72 h
CL (Homo sapiens [7]): 0.016 L/h
CL renal at 0.5 h [8]: 8.33 mL/min
CL (Homo sapiens [9]): 0.013 L/h
Vd (Homo sapiens [10]): 0.19 L
Cmax [11]: 67300 ng/mL
concentration at 24 h [12]: 3390 ng/mL
CL (Homo sapiens [13]): 0.015 L/h
CL (Homo sapiens [14]): 0.012 L/h
Cmax [15]: 42300 ng/mL
half-life [16]: 8.68 h
Vd (Homo sapiens [17]): 0.18 L
AUC(0-inf) [18]: 346 µg·h/mL
Vd (Homo sapiens [19]): 0.13 L
Vd [20]: 10 L
CL renal at 0.5 h [21]: 0.217 mL/min
CL renal at 0.5 h [22]: 0.158 mL/min
CL renal at 0.5 h [23]: 0.165 mL/min
Vd (Homo sapiens [24]): 0.14 L
concentration at 24 h [25]: 6550 ng/mL
CL renal at 0.5 h [26]: 9.83 mL/min
CL renal at 0.5 h [27]: 0.16 mL/min
Cmax [28]: 42300 ng/mL
AUC(0-inf) [29]: 581 µg·h/mL
Vd (Homo sapiens [30]): 0.09 L
clearance [31]: 12.2 mL/min
CL (Homo sapiens [32]): 0.016 L/h
Vd (Homo sapiens [33]): 0.18 L
CL renal at 0.5 h [34]: 0.153 mL/min
CL renal at 0.5 h [35]: 0.0733 mL/min
